In brackets after ≈: the same amount, converted by molar mass.
Columns and labels:
[1] = target: Tubulin (Bos taurus, UniProt Q6B856+Q862L2+Q862F3); assay: Inhibition of bovine brain tubulin polymerization (ITP).
[2] = system: CAKI-1; assay: Cytotoxicity against human renal cancer cells (CAKI-1) using SRB assay.; assay type: functional; conditions: read-out: ED50 (the source's name)
Summary of the method: (§1)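 Cells grown at 37 °C in RPMI-1640 with 10% FBS and 100 µg/mL kanamycin, humidified 5% CO2. Seeding density set per line so control A562 reads 1-2.5. Drug given from DMSO stocks, final DMSO ≤2% (v/v), for 3 days. SRB stain, absorbance at 562 nm. […] Triplicates.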

[3] = target: T1, Tubulin (Bos taurus) (UniProt Q6B856+Q862L2+Q862F3); assay: % inhibition of [3H]colchicine binding to bovine brain tubulin at a concentration of 5 uM
Summary of the method: (§2)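 [3H]colchicine at 5 µM incubated with 1 µM tubulin. Inhibitor present at the stated concentration (5 or 1 µM). Result given as % inhibition of colchicine binding ± SD.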

[4] = system: A549; assay: Cytotoxicity against human lung carcinoma cells (A-549) using SRB assay.; assay type: functional; conditions: read-out: ED50 (the source's name); summary of the method: as §1
[5] = system: HCT-8; assay: Cytotoxicity against human ileocecal carcinoma cells (HCT-8) using SRB assay.; assay type: functional; conditions: read-out: ED50 (the source's name); summary of the method: as §1
[6] = system: KB; assay: Cytotoxicity against human epidermoid carcinoma of the nasopharyngeal cells (KB) using SRB assay.; assay type: functional; conditions: read-out: ED50 (the source's name); summary of the method: as §1
[7] = system: MCF7; assay: Cytotoxicity against human breast cancer cells (MCF-7) using SRB assay.; assay type: functional; conditions: read-out: ED50 (the source's name); summary of the method: as §1
[8] = system: SK-MEL-2; assay: The compound was tested for the cytotoxicity for the cell lines of human melanoma cancer (SKMEL-2) using SRB assay.; assay type: functional; conditions: read-out: ED50 (the source's name); summary of the method: as §1
[9] = target: T1, Tubulin (Bos taurus); assay: The compound was tested for the % inhibition of [3H]colchicine binding to bovine brain tubulin at a concentration of 1 uM; summary of the method: as §2

Structure (SMILES) | IC50 [1] [nM] | EC50 [2] [µg/mL] | inhibition [3] [%] | EC50 [4] [µg/mL] | EC50 [5] [µg/mL] | EC50 [6] [µg/mL] | EC50 [7] [µg/mL] | EC50 [8] [µg/mL] | inhibition [9] [%]
O=C1C[C@@H](c2ccccc2F)Nc2cc3c(cc21)OCO3 | 560 | 1 (≈ 3.51 µM) | 51 | 0.18 (≈ 0.631 µM) | 0.09 (≈ 0.315 µM) | 0.08 (≈ 0.28 µM) | 0.1 (≈ 0.351 µM) |  | 
COc1cc2c(c(OC)c1OC)-c1ccc(OC)c(=O)cc1[C@@H](NC(C)=O)CC2 [COLCHICINE] |  | 0.4 (≈ 1 µM) |  | 0.002 (≈ 0.00501 µM) | 0.016 (≈ 0.0401 µM) | 0.002 (≈ 0.00501 µM) | > 0.4 | 0.008 (≈ 0.02 µM) | 
COc1cccc([C@H]2CC(=O)c3ccccc3N2)c1 | 7200 | 3.8 (≈ 15 µM) |  | 0.5 (≈ 1.97 µM) | 0.5 (≈ 1.97 µM) | 0.5 (≈ 1.97 µM) | 0.6 (≈ 2.37 µM) |  | 
CC(NC(=O)C(=O)N/N=C1\C[C@H](c2ccccc2F)Nc2cc3c(cc21)OCO3)c1ccccc1 (stereo not given in full) | > 40000 | 18 (≈ 37.9 µM) |  | 9 (≈ 19 µM) | 9 (≈ 19 µM) | 10 (≈ 21.1 µM) | 25 (≈ 52.7 µM) |  | 
COc1cccc(C2CC(=O)c3ccccc3N2)c1 (stereo not given) | 3300 | 0.32 (≈ 1.26 µM) |  | 0.23 (≈ 0.908 µM) | 0.12 (≈ 0.474 µM) | 0.11 (≈ 0.434 µM) | 0.32 (≈ 1.26 µM) | 0.2 (≈ 0.79 µM) | 
COc1cccc([C@@H]2C/C(=N\NC(=O)C(=O)NC(C)c3ccccc3)c3ccccc3N2)c1 (stereo not given in full) | > 40000 | 25 (≈ 56.5 µM) |  | 8 (≈ 18.1 µM) | 3.8 (≈ 8.59 µM) | 8 (≈ 18.1 µM) | 8 (≈ 18.1 µM) |  | 
COc1cccc([C@@H]2CC(=O)c3ccccc3N2)c1 | 1200 | 0.15 (≈ 0.592 µM) |  | 0.15 (≈ 0.592 µM) | 0.09 (≈ 0.355 µM) | 0.12 (≈ 0.474 µM) | 0.3 (≈ 1.18 µM) |  | 
COc1cccc(-c2cc(O)c3cc4c(cc3n2)OCO4)c1 | 740 |  | 33 |  |  |  |  |  | 
COc1cccc(-c2cc(O)c3cc(N4CCCC4)ccc3n2)c1 | 490 |  | 91 |  |  |  |  |  | 65
COc1cccc(-c2cc(O)c3ccccc3n2)c1 | 1500 |  |  |  |  |  |  |  | 
O=C1CC(c2ccccc2F)Nc2cc3c(cc21)OCO3 (stereo not given) | 1100 | 1 (≈ 3.51 µM) |  | 0.08 (≈ 0.28 µM) | 0.13 (≈ 0.456 µM) | 0.06 (≈ 0.21 µM) | 0.06 (≈ 0.21 µM) | 0.125 (≈ 0.438 µM) | 
O=C1CC(c2cccc(Cl)c2)Nc2ccc(N3CCCC3)cc21 (stereo not given) | 760 | 0.95 (≈ 2.91 µM) | 89 | 0.09 (≈ 0.275 µM) | 0.09 (≈ 0.275 µM) | 0.05 (≈ 0.153 µM) | 0.31 (≈ 0.949 µM) | 0.08 (≈ 0.245 µM) | 63
COc1cccc([C@H]2CC(=O)c3cc4c(cc3N2)OCO4)c1 | 2300 | 0.25 (≈ 0.841 µM) |  | 0.09 (≈ 0.303 µM) | 0.08 (≈ 0.269 µM) | 0.07 (≈ 0.235 µM) | 0.12 (≈ 0.404 µM) |  | 
O=C1CC(c2cccc(F)c2)Nc2cc3c(cc21)OCO3 (stereo not given) | 750 | 0.016 (≈ 0.0561 µM) | 75 | 0.012 (≈ 0.0421 µM) | 0.016 (≈ 0.0561 µM) | 0.012 (≈ 0.0421 µM) | 0.032 (≈ 0.112 µM) | 0.016 (≈ 0.0561 µM) | 
